Results of several laboratories.
Compare with care: the assays were run in different laboratories. ≈ marks a conversion by molar mass, not a printed value.
Organism: Bacillus subtilis

| Compound | read-out | method | strain | concentration | time | endpoint | value |
| --- | --- | --- | --- | --- | --- | --- | --- |
| CC(C)CCCCCCCCCCCCc1cc(O)cc(O)c1 | microbial growth | – | – | – | – | IC50 | 54.6 µM |
| O=C(O)c1cn(C2CC2)c2cc(N3CCNCC3)c(F)cc2c1=O | microbial killing | – | – | – | – | MBC | 19 µM |
| CCCCCCCCCCCC(=O)OC[C@H]1O[C@@H](n2cc(C)c(=O)[nH]c2=O)C[C@@H]1O | microbial killing | broth dilution | – | – | – | MBC | 16 µg/mL |
| Cc1c(NN=C(C#N)C2=NC(=O)CS2)c(=O)n(-c2ccccc2)n1C | microbial killing | broth dilution | – | – | – | MBC | 2 µg/mL |
| CCC(CCCCCCCCCCc1cc(O)cc(O)c1)C(C)C (stereo not shown) | microbial growth | – | – | – | – | IC50 | 3.44 µM |
| CC1C(=NOCc2cc(-c3ccc(Cl)cc3)no2)CC(c2ccccc2)OC1c1ccccc1 (stereo not shown) | microbial growth | broth dilution | MTCC121 | – | 24 h | MIC | 12.5 µg/mL (≈ 26.4 µM) |
| O=C(CCCCC1CCCCC1)NP(=O)(O)O | microbial growth | – | ATCC23857 | – | – | MIC | > 200 µg/mL |
| CCC1C(=NOCc2cc(-c3ccc(Cl)cc3)no2)CC(c2ccccc2)OC1c1ccccc1 (stereo not shown) | microbial growth | broth dilution | MTCC121 | – | 24 h | MIC | 12.5 µg/mL (≈ 25.7 µM) |
| CCCCCCCC/C=C\CCCCCCCC(=O)C(F)(F)P(=O)(O)O | microbial growth | – | ATCC23857 | – | – | MIC | > 200 µg/mL |
| CCCCCCCCCCCC(=O)OC[C@H]1O[C@@H](n2cc(C)c(=O)[nH]c2=O)C[C@@H]1OC(=O)c1ccc(C(C)(C)C)cc1 | microbial killing | broth dilution | – | – | – | MBC | 16 µg/mL |
| CCCCCCCCCCCC(=O)NP(=O)(O)O | microbial growth | – | ATCC23857 | – | – | MIC | > 200 µg/mL |
| CC(C)CCCCCCCCCCCCCCCc1cc(O)cc(O)c1 | microbial growth | – | – | – | – | IC50 | 14.5 µM |
| CCCCCCCCCCCCCCCC(=O)NS(=O)(=O)Oc1ccc(OC)cc1 | microbial growth | – | ATCC23857 | – | – | MIC | 3.12 µg/mL (≈ 7.06 µM) |
| CCCCCCCCCCCCCCCc1cc(O)cc(O)c1 | microbial growth | – | – | – | – | IC50 | 26.7 µM |
| CCCCCCCCCCCCCCCC(=O)CP(=O)(O)O | microbial growth | – | ATCC23857 | – | – | MIC | 25 µg/mL (≈ 74.8 µM) |
| CC1(C)S[C@@H]2[C@H](NC(=O)[C@H](N)c3ccccc3)C(=O)N2[C@H]1C(=O)O | microbial growth | well diffusion | ATCC6633 | 60000 µg/mL | – | inhibition zone | 31 mm |
